Results: ChEMBL document CHEMBL4513216, “Probing the Open Global Health Chemical Diversity Library for Multistage-Active Starting Points for Next-Generation Antimalarials” (ACS Infect Dis, 2020)

Test: Toxicity liver stage against HepG2, at 10uM
Format: cell-based
Design: test concentration 10 uM, cell line HepG2-A16-CD81EGFP
Settings: human, HepG2-A16-CD81EGFP cells; read-out: INHIBITION
Summary of the method: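 Uninfected HepG2-A16-CD81EGFP cells, 3 × 10^3 per well, 1536-well, plated on prespotted compound at 10 μM final, parasite-free screening media added to match infected plates; puromycin 10 μM positive, DMSO 0.5% negative; run in parallel with 48 h PbLuc assay at 37 °C, 5% CO2; viability by CellTiter-Glo luminescence, normalized to controls.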

SMILES | cytotoxicity at 10 µM [%]
CC1CN(C)CCN1Cc1cccc(C(=O)NCc2ccco2)c1 (stereo not given) | 3.33
Cc1nc(-c2cccc(C(=O)N(C)CC(C)O)c2)cs1 (stereo not given) | 2.68
NC(=O)C1CCN(CCCNC(=O)Nc2nncs2)CC1 | -0.165
COCCCOc1ccc(C(=O)N(Cc2cnn(C)c2)C(C)C)cn1 | 2.1
Cc1nc(CC(C)C)sc1C(=O)N1CCC(C2(C)OCCO2)CC1 | 4.21
COc1ccccc1OCCN1CCCC(c2noc(C3CC3)n2)C1 (stereo not given) | 1.26
COCC(NC(=O)c1cnn(C)c1)c1cccc(C(F)(F)F)c1 (stereo not given) | 1.73
O=C(c1ccc[nH]1)N1CCc2nnc(Cn3cccc3)n2CC1 | 3.46
COc1ccccc1C(=O)N1CCOC2(CCCN(C(C)=O)C2)C1 (stereo not given) | -72.9
O=C1CC2(CCN(Cc3ncc[nH]3)CC2)CN1Cc1cc(F)cc(F)c1 | -5.53
Cc1ccc([C@@H]2CN(C(=O)c3ccon3)C[C@H]2NC(=O)C2CC2)cc1 | 1.08
CCCc1cc(C(=O)N2CCC3(CC2)CN(CCN(C)C)C(=O)O3)no1 | 14.1
COCCC(=O)N(C)CCC1=CCN(C)CC1 | -6.93
CCCc1cc(N2CCC(NCC3(O)CCN(C)CC3)CC2)nc(C)n1 | -16.1
CC(C)c1nccn1C(C)C(=O)N1CCN(c2cnccn2)CC1 (stereo not given) | -12.5
CC(C)c1cc(C(=O)N2CCCN(CCCc3ccccc3)CC2)[nH]n1 | 0.271
CCN(Cc1cnn(C)c1)C[C@H]1CC[C@@H](Cc2ccc(CO)cc2)O1 | 5.95
CN(C)c1ccc(C(=O)N2Cc3cnc(C(C)(C)C)nc3C2)cc1 | -5.51
CN1CC2(CCN(C(=O)c3ccc(-n4cnnc4)cc3Cl)CC2)OC1=O | 4.03
Cn1c(CCNC(=O)CC[C@@H]2CCCN3CCCC[C@H]23)n[nH]c1=O | 4.13
CN1CC2(CCN(C(=O)c3ccc4nonc4c3)CC2)CC1=O | 0.873
CCCN(CCc1ccccc1)C(=O)c1ccccc1NCC(=O)O | 7.38
CCn1cnnc1CCNC(=O)C1COc2ccc(OC)cc2C1 (stereo not given) | -1.31
CC(C)c1nc(CCN(C)C(=O)C2COc3ccccc3C2)no1 (stereo not given) | 4.31
CC(NC(=O)c1ccoc1)c1ccc2c(c1)CCC(=O)N2 (stereo not given) | -1.36
CCc1noc(C(C)N2CCN(CCOCC(F)(F)F)CC2)n1 (stereo not given) | -9.45
Cc1cnn(C2CCCN(C(=O)c3cc4nc(C)ccc4o3)C2)c1 (stereo not given) | 2.22
O=C1C(NCc2nnc3n2CCCC3)CCN1c1ccccc1F (stereo not given) | -4.92

SMILES | cytotoxicity at 10 µM [%]
O=C(NCc1nn(-c2ccccc2)c2c1CCC2)NC1CCOCC1 | -8.72
Cc1oncc1C(=O)NCc1ccnc(OCC(F)(F)F)c1 | -3.39
CN1CCC/C1=N\S(=O)(=O)c1ccc(NC(=O)Cc2cccs2)cc1 | -10.6
CNS(=O)(=O)c1ccc(CNC(=O)c2c(C)oc(C)c2C)cc1 | -17.1
O=C(CCc1ccncc1)NCc1csc(Br)c1 | -15.5
CCc1noc(CNC2CCCN(Cc3noc(C4CC4)n3)C2)n1 (stereo not given) | -25.6
COc1c(CNCC(O)c2ccc(C)cc2)c(C(C)C)nn1C (stereo not given) | -10.6
Cc1ncsc1C(=O)N(Cc1cccnc1)C1CC1 | -4.84
CC(C)(CNC(=O)CCOc1cccc(F)c1)C(N)=O | -0.704
Cc1cnn(CCCNC(=O)N2CCCCC(N3CCCC3)C2)c1 (stereo not given) | -5.97
COc1ccccc1-c1noc(CN2CCCC2Cn2cccn2)n1 (stereo not given) | -8.95
COc1ccc(CC(=O)N2CCCC(n3cc(C)cn3)C2)cc1F (stereo not given) | 1.88
Cc1nc[nH]c1CN(Cc1ccccc1F)C1CC(C)(C)NC(C)(C)C1 | -3.41
c1cncc(OC[C@]23COC[C@H]2CN(Cc2nccs2)C3)c1 | -1.43
O=C1CCC2(CCCN(C(=O)c3ccccn3)CC2)N1 (stereo not given) | -2.51
COCC(=O)N1CCC2(CC1)CC(COC)N(c1ncccn1)C2 (stereo not given) | 6.85
O=C(CC1CC1)N[C@@H]1CN(Cc2ccc(F)cc2)C[C@@H]2CCCO[C@@H]21 | 14.9
Cc1occc1C(=O)N1C[C@@H]2[C@@H](C1)OCC(=O)N2Cc1cccnc1 | 0.661
Cc1cc(C(=O)N2CCC3(CCN3Cc3ccc(F)cc3)C2)no1 (stereo not given) | 4.29
CN(C)C(=O)c1nn(C)c2c1CN(Cc1cccs1)C2 | 4.9
O=C1C[C@H]2[C@@H](CCN2C(=O)Cc2ccccc2)N1Cc1cccnc1 | -3.86
CC(NCc1c(C(C)C)nn(C)c1N(C)C)C(=O)NC1CCCC1 (stereo not given) | 0.966
Cc1ccc(CN2C[C@@H]3CCN(Cc4cccnc4)C(=O)[C@H]3C2)s1 | 0.434
CN(C)C(=O)CC1CC2(CCN(Cc3ccoc3)CC2)c2ccccc21 (stereo not given) | -10.1
O=C([C@H]1CCCO1)N1CCOC2(CCCN(c3ncccc3F)C2)C1 (stereo not given in full) | 1.73
Cc1ccc(CN2C[C@@H]3COC[C@@H](NS(C)(=O)=O)[C@@H]3C2)o1 | -8.52
O=C(c1ccsc1)N1C[C@H]2CCC[C@@]2(COCc2cccnc2)C1 | -2.86
